Series [1] concerns the target T1, C-C chemokine receptor type 2 (Homo sapiens, UniProt P41597). In words: Displacement of [125I]MCP-1 from CCR2 in human PMBC. A general note: Displacement assays read how much labelled ligand stays bound in the presence of the test substance.
Target sequence in this assay (P41597 whole entry): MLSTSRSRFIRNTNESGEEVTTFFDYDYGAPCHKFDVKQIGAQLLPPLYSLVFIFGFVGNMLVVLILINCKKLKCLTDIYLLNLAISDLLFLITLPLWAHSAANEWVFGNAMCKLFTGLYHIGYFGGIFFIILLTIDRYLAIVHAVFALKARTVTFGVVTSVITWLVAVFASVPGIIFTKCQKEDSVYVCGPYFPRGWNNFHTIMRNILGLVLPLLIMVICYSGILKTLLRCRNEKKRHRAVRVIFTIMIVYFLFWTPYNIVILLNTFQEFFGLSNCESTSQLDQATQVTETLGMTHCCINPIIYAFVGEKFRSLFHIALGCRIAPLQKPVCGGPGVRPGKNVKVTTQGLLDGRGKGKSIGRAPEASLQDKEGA
Series [2] is described as follows: Metabolic stability of the compound in mouse liver microsomes assessed as compound remaining at 0.5 uM aftet 10 mins. The series is classed as ADME, Microsome. The note with it: read-out: Stability. In outline: (§1)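 Test compound at 0.5 μM initial concentration incubated 10 min with human, rat or mouse liver microsomes. Stability expressed as percentage of parent compound remaining at the end of incubation.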
A general note: Liver microsomes are a subcellular fraction often used to study metabolism.

A short description of series [3]: Metabolic stability of the compound in rat liver microsomes assessed as compound remaining at 0.5 uM aftet 10 mins. The series is classed as ADME, Microsome. The note with it: read-out: Stability. In outline: as §1
Series [4] is described as follows: Metabolic stability of the compound in human liver microsomes assessed as compound remaining at 0.5 uM aftet 10 mins. The series is classed as ADME, Microsome. The note with it: read-out: Stability. In outline:
as §1

For series [5], the target named is C-C chemokine receptor type 5 (Homo sapiens, UniProt P51681). In words: Displacement of [125I]MIP-1beta from CCR5.
Chain of C-C chemokine receptor type 5 (P51681 whole entry): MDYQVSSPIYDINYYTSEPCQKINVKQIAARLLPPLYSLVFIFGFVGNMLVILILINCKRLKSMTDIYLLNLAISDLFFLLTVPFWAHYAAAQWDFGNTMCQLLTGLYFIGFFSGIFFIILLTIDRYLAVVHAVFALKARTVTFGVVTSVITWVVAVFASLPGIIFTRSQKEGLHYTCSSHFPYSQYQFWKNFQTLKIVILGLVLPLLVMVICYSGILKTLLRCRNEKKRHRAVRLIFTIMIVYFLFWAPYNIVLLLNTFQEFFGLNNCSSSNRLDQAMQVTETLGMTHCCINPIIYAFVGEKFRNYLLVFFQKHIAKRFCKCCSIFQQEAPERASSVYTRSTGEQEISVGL
Another series is filed under the species Homo sapiens. In words: Selectivity ratio of IC50 for CCR5 to IC50 for human CCR2.
The target in series [6] is T1, C-C chemokine receptor type 2. In words: Displacement of [125I]MCP-1 from CCR2 in human THP1 cells. The series is classed as cell-based, THP-1. In a few lines:
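Competition binding against [¹²⁵I]MCP-1 using THP-1 cells in place of peripheral blood mononuclear cells. IC50 typically given as the mean of two determinations.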
Target sequence in this assay (P41597 whole entry): as the sequence (P41597 whole entry) above

For series [7] the target is unchanged. In words: Displacement of [125I]MCP-1 from CCR2 in human PMBC up to 2400 nM. In outline: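 Competition binding against [¹²⁵I]MCP-1 using human peripheral blood mononuclear cells at room temperature. IC50 typically given as the mean of two determinations (± standard deviation).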
Target sequence in this assay (P41597 whole entry, looked up): as the sequence (P41597 whole entry) above

Active and inactive are the calls of the source. No cut-off for these calls is given here.

As to `N[C@H]1CC[C@@H](NC(=O)CNC(=O)c2cccc(C(F)(F)F)c2)CC1`, in series [1], the IC50 (as a rule, the midpoint of a concentration-inhibition curve) came to 4100 nM.

Compound `CCCN(C)[C@@H]1CC[C@H](NC(=O)CNC(=O)c2cccc(C(F)(F)F)c2)C[C@@H]1CS(=O)(=O)c1ccccc1` (racemic) gave an IC50 in series [1] of 370 nM.

In series [1], `CC(C)N[C@@H]1CC[C@H](NC(=O)CNC(=O)c2cccc(C(F)(F)F)c2)C[C@@H]1CS(=O)(=O)c1ccccc1` (racemic) gave a half-inhibitory concentration (IC50) of 12 nM. Besides, the figures for the remaining at 10 min, 0.5 µM in series [2], in series [3] and in series [4] were 9.6%, 0.9% and 4.4%, respectively.

Take `CC(C)N[C@@H]1CC[C@H](NC(=O)CNC(=O)c2cccc(C(F)(F)F)c2)C[C@H]1CS(=O)(=O)c1ccccc1`: in series [1], the IC50 amounted to 310 nM.

Compound `CN[C@@H]1CC[C@H](NC(=O)CNC(=O)c2cccc(C(F)(F)F)c2)C[C@@H]1CS(=O)(=O)c1ccccc1` (racemic) registered an IC50 in series [1] of 180 nM.

Take `O=C(CNC(=O)c1cccc(C(F)(F)F)c1)N[C@H]1CC[C@@H](NC2CCC2)[C@@H](CS(=O)(=O)c2ccccc2)C1` (racemic): the IC50 in series [1] was 34 nM.

For the compound `CC(C)N[C@@H]1CC[C@H](NC(=O)CNC(=O)c2cc(C(F)(F)F)ccc2NC(=O)N2CCC2)C[C@@H]1CS(=O)(=O)c1ccccc1` (racemic), the IC50 came out at 0.81 µM in series [5] and 6.6 nM in series [6]. The Ratio IC50 in the series listed under Homo sapiens is greater than 100.

In the case of `CC(C)N(C)[C@@H]1CC[C@H](NC(=O)CNC(=O)c2cccc(C(F)(F)F)c2)C[C@H]1CS(=O)(=O)c1ccccc1`, the IC50 in series [1] stood at 2900 nM.

The compound `CC(C)N(C)[C@@H]1CC[C@H](NC(=O)CNC(=O)c2cccc(C(F)(F)F)c2)C[C@@H]1CS(=O)(=O)c1ccccc1` (racemic) showed an IC50 in series [6] of 89 nM.

Compound `CC(C)N(C)[C@@H]1CC[C@H](NC(=O)CNC(=O)c2cccc(C(F)(F)F)c2)C[C@@H]1CS(=O)(=O)c1ccccc1` showed an IC50 in series [1] of 79 nM.

`CC(C)N(C)[C@H]1CC[C@@H](NC(=O)CNC(=O)c2cccc(C(F)(F)F)c2)CC1` gave an IC50 in series [1] of 72 nM.

In turn, `CN(C)[C@@H]1CC[C@H](NC(=O)CNC(=O)c2cccc(C(F)(F)F)c2)C[C@@H]1CS(=O)(=O)c1ccccc1` (racemic) returned an IC50 in series [1] of 130 nM. In addition, the remaining at 10 min, 0.5 µM was 4.3% in series [2], 3.9% in series [3] and 4.4% in series [4].

`CCCN[C@@H]1CC[C@H](NC(=O)CNC(=O)c2cccc(C(F)(F)F)c2)C[C@@H]1CS(=O)(=O)c1ccccc1` (racemic): the IC50 in series [1] stood at 54 nM. Further, the results for the remaining at 10 min, 0.5 µM in series [2], in series [3] and in series [4] were 28%, 8% and 11%, respectively.

As to `CC(C)N[C@@H]1CC[C@H](NC(=O)CNC(=O)c2cccc(C(F)(F)F)c2)[C@H](CS(=O)(=O)c2ccccc2)C1`, in series [1], the concentration for half-maximal inhibition (IC50) was found to be 5.2 nM.

For `CC(C)N(C)[C@@H]1CC[C@H](NC(=O)CNC(=O)c2cc(C(F)(F)F)ccc2NC(=O)N2CCC2)C[C@@H]1CS(=O)(=O)c1ccccc1` (racemic), the IC50 in series [6] was 34 nM.

Compound `N[C@@H]1CC[C@H](NC(=O)CNC(=O)c2cccc(C(F)(F)F)c2)[C@H](CS(=O)(=O)c2ccccc2)C1` (racemic) came in with an IC50 in series [1] of 37 nM.

The compound `CC(C)N[C@H]1CC[C@@H](NC(=O)CNC(=O)c2cccc(C(F)(F)F)c2)CC1` came in with an IC50 in series [1] of 570 nM.

In series [6], `CCN[C@@H]1CC[C@H](NC(=O)CNC(=O)c2cc(C(F)(F)F)ccc2NC(=O)N2CCC2)C[C@@H]1CS(=O)(=O)c1ccccc1` (racemic) returned a concentration for half-maximal inhibition (IC50) of 12 nM.

The compound `N[C@@H]1CC[C@H](NC(=O)CNC(=O)c2cccc(C(F)(F)F)c2)C[C@@H]1CS(=O)(=O)c1ccccc1` (racemic) yielded an IC50 in series [1] of 59 nM. Besides, the remaining at 10 min, 0.5 µM is 96% in series [2], 57% in series [3] and 100% in series [4].

Turning to `CC(C)N(C)[C@H]1CC[C@@H](NC(=O)CNC(=O)c2cccc(C(F)(F)F)c2)C[C@H]1CS(=O)(=O)c1ccccc1`, the inhibition entry in series [7] was “inactive”.

The compound `O=C(CNC(=O)c1cccc(C(F)(F)F)c1)N[C@H]1CC[C@@H](N2CCCCC2)[C@@H](CS(=O)(=O)c2ccccc2)C1` (racemic) registered an IC50 in series [1] of 340 nM.

The compound `N[C@@H]1CC[C@H](NC(=O)CNC(=O)c2cccc(C(F)(F)F)c2)C[C@H]1CS(=O)(=O)c1ccccc1` displayed an IC50 in series [1] of 3700 nM.

Regarding `N[C@@H]1CC[C@H](NC(=O)CNC(=O)c2cc(C(F)(F)F)ccc2NC(=O)N2CCC2)C[C@@H]1CS(=O)(=O)c1ccccc1` (racemic), the remaining at 10 min, 0.5 µM in series [2] was found to be 87%; in series [3], 71%; in series [4] it was 70%. This compound also yielded an IC50 in series [5] of 7.3 µM.

`CCN[C@@H]1CC[C@H](NC(=O)CNC(=O)c2cccc(C(F)(F)F)c2)C[C@@H]1CS(=O)(=O)c1ccccc1` (racemic) registered an IC50 in series [1] of 27 nM. Further, the remaining at 10 min, 0.5 µM in series [2] turned out to be 25%; in series [3], 23%; in series [4], 24%.

For the origin of these results see ChEMBL document CHEMBL1944590, “Synthesis of 3-phenylsulfonylmethyl cyclohexylaminobenzamide-derived antagonists of CC chemokine receptor 2 (CCR2)” (Bioorg Med Chem Lett, 2012).
